Source: ChEMBL document CHEMBL6153049, “Functionalized regioisomers of the natural product phenazines myxin and iodinin as potent inhibitors of Mycobacterium tuberculosis and human acute myeloid leukemia cells” (Eur J Med Chem, 2025)

Legend:
Format in all cases: functional, organism-based
Conditions in all cases: 168 h
[1] = system: Mycobacterium tuberculosis; assay: Antimycobacterial activity against INH-resistant Mycobacterium tuberculosis expressing katG+ assessed as bacterial growth inhibition measured after 1 week by MABA assay
How it was run: (§1)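 Colonies grown on 7H10+OADC agar at 37 °C, then to mid-log in 7H9+OADC; about 4×10^5 CFU/mL inoculated into 7H9 with escalating compound concentrations. Incubated 37 °C for 1 week, then resazurin (0.6 mM in PBS) mixed 8:5 with 20 % Tween 80 was added and incubated overnight at 37 °C. Fluorescent resorufin read-out gave IC50.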

[2] = system: Mycobacterium tuberculosis; assay: Antimycobacterial activity against INH-resistant Mycobacterium tuberculosis expressing inhA+ assessed as bacterial growth inhibition measured after 1 week by MABA assay; how it was run: as §1
[3] = system: Mycobacterium tuberculosis; assay: Antimycobacterial activity against Rifampicin-resistant Mycobacterium tuberculosis expressing rpoB+ assessed as bacterial growth inhibition measured after 1 week by MABA assay; how it was run: as §1

SMILES | IC50 [1] [µM] | IC50 [2] [µM] | IC50 [3] [µM]
[O-][n+]1c2cccc(O)c2[n+]([O-])c2cccc(O)c21 | 0.07 | – | –
COc1cccc2c1[n+]([O-])c1cccc(O)c1[n+]2[O-] | 0.0625 | 0.0625 | 0.0625
[O-][n+]1c2ccccc2[n+]([O-])c2c(O)cccc21 | 0.05 | – | –
CCOCOc1cc(OC)c2c(c1)[n+]([O-])c1ccccc1[n+]2[O-] | 0.0625 | 0.0312 | 0.0312
[O-][n+]1c2ccccc2[n+]([O-])c2c(O)cc(O)cc21 | 0.5 | 0.125 | 1
COc1cc(O)c2c(c1)[n+]([O-])c1ccccc1[n+]2[O-] | 0.0625 | 0.016 | 0.0625
CCOC(=O)COc1cc(O)c2c(c1)[n+]([O-])c1ccccc1[n+]2[O-] | 0.25 | 0.0625 | 0.25
CCOC(=O)COc1cc(OC)c2c(c1)[n+]([O-])c1ccccc1[n+]2[O-] | 0.25 | 0.25 | 0.25
CC(=O)Oc1cc(O)c2c(c1)[n+]([O-])c1ccccc1[n+]2[O-] | 1 | 0.5 | 1
CCOc1cc(O)c2c(c1)[n+]([O-])c1ccccc1[n+]2[O-] | 0.0625 | 0.004 | 0.0625
COc1cccc2c1[n+]([O-])c1ccccc1[n+]2[O-] | 0.125 | 0.125 | 0.125
COc1cc(OC(C)=O)c2c(c1)[n+]([O-])c1ccccc1[n+]2[O-] | 0.125 | 0.125 | 0.25
CCOCOc1cc(O)c2c(c1)[n+]([O-])c1ccccc1[n+]2[O-] | 0.0625 | 0.004 | 0.0312
COc1cc(OC)c2c(c1)[n+]([O-])c1ccccc1[n+]2[O-] | 0.125 | 0.125 | 0.125
COCOc1cc(O)c2c(c1)[n+]([O-])c1ccccc1[n+]2[O-] | 0.125 | 0.125 | 0.125
